{"source": "the M2OR odorant receptor database", "data": [{"molecular_target": "T1, UniProt Q8VF52", "T1 sequence (whole entry)": "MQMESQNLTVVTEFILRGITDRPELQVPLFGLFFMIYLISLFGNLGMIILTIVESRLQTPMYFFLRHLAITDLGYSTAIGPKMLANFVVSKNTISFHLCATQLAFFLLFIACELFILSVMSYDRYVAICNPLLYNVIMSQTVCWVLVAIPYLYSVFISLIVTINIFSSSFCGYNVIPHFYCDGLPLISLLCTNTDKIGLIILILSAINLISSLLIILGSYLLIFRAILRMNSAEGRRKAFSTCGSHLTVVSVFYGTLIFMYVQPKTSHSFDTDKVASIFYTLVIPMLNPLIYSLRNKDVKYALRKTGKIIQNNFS", "conditions": "stereoisomer not certain", "procedure,_shortened": "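Transient luciferase assays in mammalian cell lines were common, though methods varied by source. The values come from published papers and their supplementary material, with extra details from the original authors when needed. Responsive refers to a measured signal the original authors judged statistically different from baseline, and non-responsive (inactive) to the remainder.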", "values": [{"molecule": "CCCCCCC(C)=O", "odorant receptor agonist call": "inactive"}, {"molecule": "CCCCCCC(=O)[O-].[H+]", "odorant receptor agonist call": "inactive"}, {"molecule": "CC(=O)OCC=C(C)C", "odorant receptor agonist call": "inactive"}, {"molecule": "CC(C)CS", "odorant receptor agonist call": "inactive"}, {"molecule": "CCCC=O", "odorant receptor agonist call": "inactive"}, {"molecule": "CCSSCC", "odorant receptor agonist call": "inactive"}, {"molecule": "c1ccc2ncccc2c1", "odorant receptor agonist call": "active"}, {"molecule": "O=C1Cc2ccccc2O1", "odorant receptor agonist call": "inactive"}, {"molecule": "COc1cc(C(=O)O)ccc1O", "odorant receptor agonist call": "inactive"}, {"molecule": "CC12CCC(CC1=O)C2(C)C", "note": "(centres undefined)", "odorant receptor agonist call": "active"}, {"molecule": "CC(=O)Oc1ccccc1", "odorant receptor agonist call": "inactive"}, {"molecule": "CCCCCCCOC(=O)C(C)C", "odorant receptor agonist call": "inactive"}, {"molecule": "CNc1ccccc1C(=O)OC", "odorant receptor agonist call": "inactive"}, {"molecule": "CC(C)=CCCC(C)CCO", "note": "(centres undefined)", "odorant receptor agonist call": "inactive"}, {"molecule": "CCCCCC=O", "odorant receptor agonist call": "inactive"}, {"molecule": "CCCCCCCC(C)=O", "odorant receptor agonist call": "inactive"}, {"molecule": "CSSCc1ccco1", "odorant receptor agonist call": "inactive"}, {"molecule": "CC(C)=CCCC(C)=CCOC(=O)C(C)C", "odorant receptor agonist call": "inactive"}, {"molecule": "CCCCCO", "odorant receptor agonist call": "inactive"}, {"molecule": "O=c1ccc2ccccc2o1", "odorant receptor agonist call": "active"}, {"molecule": "O=C(c1ccccc1)c1ccccc1", "odorant receptor agonist call": "inactive"}, {"molecule": "CCOC(=O)C(C)CC", "note": "(centres undefined)", "odorant receptor agonist call": "inactive"}, {"molecule": "CC1CCC(C(C)C)C(=O)C1", "note": "(centres undefined)", "odorant receptor agonist call": "inactive"}, {"molecule": "CCCCCCCCS", "odorant receptor agonist call": "inactive"}, {"molecule": "O=C([O-])CCCCCCC(=O)[O-].[H+].[H+]", "odorant receptor agonist call": "inactive"}, {"molecule": "CCc1ccccc1O", "odorant receptor agonist call": "inactive"}, {"molecule": "C=CC(=C)CCC=C(C)CCC=C(C)C", "odorant receptor agonist call": "inactive"}, {"molecule": "C=CCOC(=O)CCCCCC", "odorant receptor agonist call": "inactive"}, {"molecule": "CCCCCOC(=O)CCC", "odorant receptor agonist call": "inactive"}, {"molecule": "CCCCOC(=O)C(C)OC(=O)CCC", "note": "(centres undefined)", "odorant receptor agonist call": "inactive"}, {"molecule": "CC1CC=CCCCCCCCCCC(=O)C1", "note": "(centres undefined)", "odorant receptor agonist call": "inactive"}, {"molecule": "CCC(C(=O)O)c1ccccc1", "note": "(centres undefined)", "odorant receptor agonist call": "inactive"}, {"molecule": "c1ccccc1", "odorant receptor agonist call": "inactive"}, {"molecule": "CC(=O)OCc1ccccc1", "odorant receptor agonist call": "inactive"}]}]}
